Measured values reported in ChEMBL document CHEMBL4312006, “A novel chalcone derivative as Nrf2 activator attenuates learning and memory impairment in a scopolamine-induced mouse model” (Eur J Med Chem, 2020).
The source made the active and inactive calls. The calls are words filed in the database; no cut-off is given here.

Columns and labels:
[1] = biological target: T1, Nuclear factor erythroid 2-related factor 2 (Mus musculus) (UniProt Q60795); test: Activation of NRF2 in mouse BV2 cells assessed as increase in SOD activity incubated for 24 hrs by WST-1 based assay; type: cell-based
T1 sequence (whole entry): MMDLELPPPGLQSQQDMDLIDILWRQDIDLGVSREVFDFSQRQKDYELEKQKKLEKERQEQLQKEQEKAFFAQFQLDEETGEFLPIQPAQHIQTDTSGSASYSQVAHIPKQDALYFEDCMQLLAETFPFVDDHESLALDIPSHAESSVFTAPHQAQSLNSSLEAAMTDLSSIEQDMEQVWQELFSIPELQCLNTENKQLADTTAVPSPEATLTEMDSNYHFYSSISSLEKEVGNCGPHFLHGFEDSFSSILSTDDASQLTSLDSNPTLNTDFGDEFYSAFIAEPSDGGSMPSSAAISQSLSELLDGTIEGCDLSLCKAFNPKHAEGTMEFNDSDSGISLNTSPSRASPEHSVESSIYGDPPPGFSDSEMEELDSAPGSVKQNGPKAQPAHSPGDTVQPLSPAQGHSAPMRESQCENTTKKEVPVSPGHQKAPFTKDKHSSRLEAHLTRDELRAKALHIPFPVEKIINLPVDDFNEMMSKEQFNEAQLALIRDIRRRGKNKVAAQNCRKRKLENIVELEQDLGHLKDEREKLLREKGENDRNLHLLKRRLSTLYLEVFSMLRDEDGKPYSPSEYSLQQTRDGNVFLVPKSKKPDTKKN
Outline: (§1)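 BV-2 cells (1.0×10^6) treated with compound for 24 h, or for 6 h followed by 400 μM H2O2 for 18 h. Cells washed, sonicated in ice-cold PBS and centrifuged; supernatant assayed by WST-1/superoxide inhibition. Activity derived from the IC50 of the inhibition curve and given as U/mg protein (1 U = 50% inhibition of WST-1 reduction).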

[2] = biological target: T1, Nuclear factor erythroid 2-related factor 2 (Mus musculus); test: Activation of NRF2 in mouse BV2 cells assessed reduction in LPS-stimulated IL-6 level preincubated for 3 hrs followed by LPS stimulation for 24 hrs by ELISA; type: cell-based
Outline: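 BV-2 cells pre-incubated with a range of compound concentrations for 3 h, then stimulated with 0.2 μg/mL LPS for 24 h. TNF-α or IL-6 in the culture medium quantified by sandwich ELISA kits. Compared with LPS-treated control by one-way ANOVA with Dunnett's test.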

[3] = biological target: T1, Nuclear factor erythroid 2-related factor 2 (Mus musculus); test: Activation of NRF2 in mouse BV2 cells assessed as inhibition of H2O2-induced reduction in SOD activity incubated for 6 hrs followed by H2O2 stimulation and measured after 18 hrs by WST-1 based assay; type: cell-based; outline: as §1
[4] = test system: Mus musculus; test: Antioxidant activity in mouse assessed as inhibition of scopolamine-induced reduction in SOD activity at 30 mg/kg, po administered for 5 days and measured on day 5 by WST-1 based assay; type: functional, organism-based
Outline: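 Male C57BL/6N mice (10 weeks) dosed 30 mg/kg/day compound in saline by oral gavage for 5 days, with scopolamine 2 mg/kg i.p. Hippocampus homogenised in sucrose buffer (pH 7.4) and centrifuged 40 min at 4 °C. SOD activity in the supernatant measured by WST-1 kit and given as U/mg protein. One-way ANOVA with Tukey's test.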

[5] = biological target: T1, Nuclear factor erythroid 2-related factor 2 (Mus musculus); test: Activation of NRF2 in mouse BV2 cells assessed as increase in HO1 protein expression at 10 uM incubated for 12 hrs by Western blot analysis; type: cell-based
Outline: (§2)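 BV-2 cells washed in ice-cold PBS and lysed on ice for 40 min in RIPA buffer with protease inhibitors. Nuclear fractions prepared separately. 10 μg protein run on SDS-PAGE and blotted to PVDF. Membranes blocked in 5% skim milk/TBST and probed overnight at 4 °C for Nrf2, HO-1, GCLM or SOD1. HRP secondary with ECL detection. Band densities normalised to Lamin B1 or β-actin.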

[6] = biological target: CYP2C9 (Homo sapiens, UniProt P11712); test: Inhibition of CYP2C9 (unknown origin) assessed as remaining activity relative to control; type: ADME
CYP2C9, sequence (P11712 whole entry): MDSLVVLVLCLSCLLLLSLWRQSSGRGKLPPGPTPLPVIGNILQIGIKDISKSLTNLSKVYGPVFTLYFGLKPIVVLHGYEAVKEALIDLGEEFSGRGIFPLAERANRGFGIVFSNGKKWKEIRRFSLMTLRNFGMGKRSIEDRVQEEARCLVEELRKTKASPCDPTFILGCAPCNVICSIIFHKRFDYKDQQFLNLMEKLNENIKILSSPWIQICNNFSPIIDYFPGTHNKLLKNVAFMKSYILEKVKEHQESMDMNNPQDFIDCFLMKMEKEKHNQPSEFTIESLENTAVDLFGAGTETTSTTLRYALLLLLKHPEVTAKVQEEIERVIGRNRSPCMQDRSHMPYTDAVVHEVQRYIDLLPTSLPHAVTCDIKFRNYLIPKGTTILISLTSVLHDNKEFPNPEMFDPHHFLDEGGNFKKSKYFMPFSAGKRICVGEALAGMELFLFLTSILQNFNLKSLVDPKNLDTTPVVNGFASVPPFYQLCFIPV

[7] = test system: Mus musculus; test: Effect on mean number of arm entries in C57BL/6 mouse model of scopolamine-induced amnesia at 30 mg/kg, po administered for 5 days and measured on day 5 after 30 mins of scopolamine stimulation by Y-maze test; type: ADME, organism-based; conditions: in vivo
Outline: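 Male C57BL/6N mice given 30 mg/kg/day compound in saline by gavage for 5 days. Scopolamine 2 mg/kg in saline given i.p. 30 min before testing on the last day. Mice handled daily for 7 days beforehand. Free exploration of a three-arm Y-maze for 10 min, with entries scored manually (all four paws). Alternation = consecutive entries into three different arms.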

[8] = biological target: T1, Nuclear factor erythroid 2-related factor 2 (Mus musculus); test: Activation of NRF2 in mouse BV2 cells assessed as increase in GCLM mRNA level at 0.1 to 10 uM incubated for 8 hrs by qRT-PCR analysis; type: cell-based
Outline: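 BV-2 microglia grown in RPMI 1640 with 10% FBS, 2.05 mM L-glutamine and penicillin-streptomycin at 37 °C, 5% CO2. Cells exposed to a range of compound concentrations for 8 h. Ho-1 or Gclm mRNA measured by qRT-PCR and expressed relative to untreated control. Means ± SEM, one-way ANOVA with Dunnett's test.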

[9] = biological target: T1, Nuclear factor erythroid 2-related factor 2 (Mus musculus); test: Activation of NRF2 in mouse BV2 cells assessed as increase in nuclear NRF2 level incubated for 6 hrs by Western blot analysis; type: cell-based; outline: as §2
[10] = biological target: CYP2D6 (Homo sapiens, UniProt P10635); test: Inhibition of CYP2D6 (unknown origin) assessed as remaining activity relative to control; type: ADME
CYP2D6, sequence (P10635 whole entry): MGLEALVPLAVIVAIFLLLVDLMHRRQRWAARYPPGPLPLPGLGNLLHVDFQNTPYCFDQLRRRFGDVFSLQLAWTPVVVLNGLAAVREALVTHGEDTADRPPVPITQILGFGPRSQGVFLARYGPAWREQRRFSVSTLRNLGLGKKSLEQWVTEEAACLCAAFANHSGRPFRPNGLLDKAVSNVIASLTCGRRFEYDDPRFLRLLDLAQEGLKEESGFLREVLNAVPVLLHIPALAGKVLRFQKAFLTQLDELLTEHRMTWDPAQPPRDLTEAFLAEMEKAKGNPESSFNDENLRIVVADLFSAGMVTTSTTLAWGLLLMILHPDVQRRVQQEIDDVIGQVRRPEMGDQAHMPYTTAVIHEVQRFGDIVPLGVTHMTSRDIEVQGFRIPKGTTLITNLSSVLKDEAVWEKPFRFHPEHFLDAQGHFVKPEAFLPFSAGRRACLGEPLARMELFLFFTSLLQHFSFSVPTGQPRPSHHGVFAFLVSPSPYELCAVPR

[11] = test system: Mus musculus; test: Cognition enhancing effect in C57BL/6 mouse model of scopolamine-induced amnesia assessed as increase in latency to enter dark room at 30 mg/kg, po administered for 5 days and measured on day 5 after 30 mins of scopolamine stimulation by passive avoidance test relative to control; type: functional
Outline: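 Male C57BL/6N mice given 30 mg/kg/day compound in saline orally for 5 days. Scopolamine 1 mg/kg i.p. given on day 4, 30 min before the acquisition trial. Step-through latency recorded in the passive avoidance test.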

[12] = biological target: T1, Nuclear factor erythroid 2-related factor 2 (Mus musculus); test: Activation of NRF2 in mouse BV2 cells upregulation of SOD1 protein expression incubated for 6 hrs by Western blot analysis; type: cell-based; outline: as §2
[13] = biological target: T1, Nuclear factor erythroid 2-related factor 2 (Mus musculus); test: Activation of NRF2 in mouse BV2 cells assessed as increase in GCLM protein expression at 10 uM incubated for 12 hrs by Western blot analysis; type: cell-based; outline: as §2
[14] = test system: BV-2; test: Inhibition of H2O2-stimulated ROS production in mouse BV2 cells preincubated for 24 hrs followed by H2O2 stimulation for 20 mins by DCFH-DA dye based assay; type: functional, cell-based
Outline: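 BV-2 cells treated with a range of compound concentrations for 24 h at 37 °C. Loaded with 20 μM DCFH-DA for 40 min, then 200 μM H2O2 added for 20 min at 37 °C in the dark. DCF fluorescence read at ex 480 nm / em 530 nm. Compared with H2O2-treated control.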

[15] = biological target: T1, Nuclear factor erythroid 2-related factor 2 (Mus musculus); test: Activation of NRF2 in mouse BV2 cells assessed as increase in HO1 protein expression at 3 uM incubated for 6 hrs by Western blot analysis; type: cell-based; outline: as §2
[16] = Stability in human liver microsomes assessed as compound remaining after 30 mins; type: ADME, Microsome; conditions: read-out: Stability
[17] = biological target: T1, Nuclear factor erythroid 2-related factor 2 (Mus musculus); test: Activation of NRF2 in mouse BV2 cells assessed as increase in nuclear NRF2 level at 10 uM incubated for 2 hrs by Western blot analysis; type: cell-based; outline: as §2
[18] = Stability in human plasma assessed as compound remaining after 30 mins; type: ADME, cell-free; conditions: read-out: Stability

Q: What does the source list for `CN1CCN(C(=O)COc2ccc(C(=O)/C=C/c3ccccc3C(F)(F)F)cc2)CC1.Cl`?
A: Activity [1]: Dose-dependent effect; Activity [2]: Dose-dependent effect; Activity [3]: Active; Activity [4]: Active; fold change (FC) [5]: > 7; activity [6]: 95.1%; activity [7]: Non-Toxic; Activity [8]: Active; Activity [9]: Dose-dependent effect; activity [10]: > 100%; activity [11]: >70%; Activity [12]: Dose-dependent effect; fold change (FC) [13]: > 15; inhibition [14]: Dose-dependent effect; Activity [15]: Active; remaining at 0.5 h [16]: 16.1%; Activity [17]: Active; remaining at 0.5 h [18]: > 100%
